Data set [1] can be described thus: Food effect study A2103, single-dose PK in healthy volunteers. It is filed as in vivo, human. The conditions noted are these: single 600 mg dose.
Data set [2] is described as follows: In vitro solubility in aqueous buffered solutions and biorelevant media. The class given is physicochemical. Particulars: for solubility at 24 h: thermodynamic from solid. In a few lines: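 Crystalline succinate salt of test compound (~763 mg, ~600 mg free-form equivalent) added to 250 mL of 50 mM aqueous buffer (HCl/KCl pH 2.0, acetate pH 4.5, phosphate pH 6.8 or 7.5) or FaSSIF v1 (pH 6.5, 3 mM taurocholate, 0.75 mM lecithin) or FeSSIF v1 (pH 5.0, 15 mM bile salt). Held at 37 ± 1°C with magnetic stirring. Liquid separated at 24 h and assayed by HPLC. Top tested level 2.4 mg/mL; triplicate, mean reported.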

The nature of the next data set: pKa. The class given is physicochemical.

Some results are limits rather than exact numbers.

With `CN(C)C(=O)c1cc2cnc(Nc3ccc(N4CCNCC4)cn3)nc2n1C1CCCC1` [Ribociclib], the half-life (in general, how long it takes for the measured level to halve) in data set [1] (both, human, plasma, oral, 600 mg, T1/2, Geo-mean (CV% Geo-mean), fed state (high-fat, high-calorie meal)) was 33.6 h. For the same compound, in data set [1], the “Tmax fed minus fasted, difference of the medians (90% CI)” value is given as 1 (–2, 8) h. For the same compound, the solubility (in general, the dissolved amount per volume that the medium holds) in data set [2] (acidic media) was at most 200000 µg/mL. Moreover, the solubility at 24 h in data set [2] (aqueous buffered solution, 37 °C, pH 2, aqueous buffer) is over 2400 µg/mL; in data set [2] (biorelevant medium FaSSIF v1, 37 °C, pH 6.5, fassif), over 2400 µg/mL; in data set [2] (biorelevant medium FeSSIF v1, 37 °C, pH 5, fessif), over 2200 µg/mL. Moreover, the pKa (commonly the pH at which an ionisable group is half protonated) turned out to be 8.6 in the data set “pKa” (pKa1 (base)) and 5.5 in the data set “pKa” (pKa2 (base)).
